From article PMC12650307 (RSC Advances, 2025)

Key:
CDK2 = CDK2 (Homo sapiens, UniProt P24941); assay: In vitro CDK2 enzyme inhibition; assay type: biochemical
HepG2 cells = assay: MTT cytotoxicity assay, HepG2; assay type: cell-based; conditions: Homo sapiens, HepG2, 48 h, read-out: IC50 HepG2
MCF-7 cells [1] = assay: MTT cytotoxicity assay, MCF-7; assay type: cell-based; conditions: Homo sapiens, MCF7, 48 h, read-out: IC50 MCF-7
Bax = Bax level by ELISA in treated MCF-7 cells; assay type: cell-based, human
MCF-7 cells [2] = assay: Annexin V-FITC/PI apoptosis assay; assay type: cell-based, human; conditions: MCF-7, 48 h at IC50
Procedure, shortened: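 Treated MCF-7 cells for 48 h, then trypsinized and washed in PBS. Stained with annexin V-FITC plus propidium iodide at room temperature in the dark, per kit instructions, then read on a FACScan flow cytometer. Quadrants: upper left necrotic, upper right late apoptotic, lower right early apoptotic, lower left living. Untreated MCF-7 served as control.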

Bcl-2 = Bcl-2 level by ELISA in treated MCF-7 cells; assay type: cell-based, human
MCF-7 cells [3] = assay: Cell cycle analysis; assay type: cell-based, human
Procedure, shortened: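 MCF-7 cells were exposed for 48 h, harvested by trypsinization and washed twice in PBS. Fixed in ice-cold 60% (w/w) ethanol at 4 °C for 12 h, then rewashed in PBS. Stained 30 min in buffer with RNase and propidium iodide. Flow cytometry gave the % of cells in G1, S and G2, with untreated MCF-7 as control.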

SMILES	IC50 (CDK2) [µM]	IC50 (HepG2 cells) [µM]	IC50 (MCF-7 cells [1]) [µM]	also measured
Nc1nn(-c2ccccn2)c(N)c1N=Nc1nccs1 [Compound 12, 1-(Pyridin-2-yl)-4-(thiazol-2-yldiazenyl)-1H-pyrazole-3,5-diamine]	1.24 ± 0.85	–	–	–
COc1cccc2c1C(=O)c1c(O)c3c(c(O)c1C2=O)C[C@@](O)(C(=O)CO)C[C@@H]3O[C@H]1C[C@H](N)[C@H](O)[C@H](C)O1 [DOX, doxorubicin, reference compound]	–	4.5 ± 0.2	–	–
Nc1nn(-c2ccccn2)c(N)c1N=Nc1ccccc1Cl [Compound 11, 4-((2-Chlorophenyl)diazenyl)-1-(2-pyridinyl)-1H-pyrazole-3,5-diamine]	0.45 ± 0.02	74.2 ± 3.8	61.8 ± 3.4	CDK2 inhibitory activity relative to roscovitine (CDK2): 2 fold
Nc1nn(-c2ccccn2)c(N)c1N=Nc1ccc(S(=O)(=O)O)cc1 [Compound 4, 4-((3,5-Diamino-1-(2-pyridinyl)-1H-pyrazol-4-yl)diazenyl)benzenesulfonic acid]	0.75 ± 0.05	53.8 ± 3.2	48.7 ± 2.8	–
Cc1cccc(N=Nc2c(N)nn(-c3ccccn3)c2N)c1 [Compound 2, 1-(2-Pyridinyl)-4-(3-tolyldiazenyl)-1H-pyrazole-3,5-diamine]	1.05 ± 0.2	–	–	–
Nc1nn(-c2ccccn2)c(N)c1N=Nc1ccc(C(=O)O)c(O)c1 [Compound 5, 4-((3,5-Diamino-1-(2-pyridinyl)-1H-pyrazol-4-yl)diazenyl)-2-hydroxybenzoic acid]	0.56 ± 0.03	13.1 ± 1.1	8.03 ± 0.6	Bax/Bcl-2 ratio in comparison with control (Bax): approximately 20 fold; Bax (Bax; control 57.22 ± 0.9): 369.15 ± 0.7 pg/mL; Bax FLD (Bax; relative to control = 1): 6.45 fold; Late apoptosis (MCF-7 cells [2]; control 0.04): 8.10%; Necrosis (MCF-7 cells [2]; control 0.18): 0.02%; Early apoptosis (MCF-7 cells [2]; control 0.43): 71.1%; Total (apoptosis/necrosis) (MCF-7 cells [2]; control 0.65): 79.22; decrease of anti-apoptotic Bcl-2 level in comparison with control (Bcl-2): 3 fold; Bcl-2 (Bcl-2; control 5.31 ± 0.5): 1.72 ± 0.08 ng/mL; Bcl-2 FLD (Bcl-2; relative to control = 1): 0.3; fold increase in S phase in comparison to control (MCF-7 cells [3]; MCF-7): 1.2 fold; % S (MCF-7 cells [3]; MCF-7, 48 h at its IC50, control 35.52): 41.02%; % G1 (MCF-7 cells [3]; MCF-7, 48 h at its IC50, control 38.02): 11.98%; CDK2 inhibitory activity relative to roscovitine (CDK2): 2 fold
NC(N)=NS(=O)(=O)c1ccc(N=Nc2c(N)nn(-c3ccccn3)c2N)cc1 [Compound 6, 4-((3,5-Diamino-1-(2-pyridinyl)-1H-pyrazol-4-yl)diazenyl)-N-(diaminomethylene)benzenesulfonamide]	0.46 ± 0.02	22.8 ± 1.5	26.1 ± 1.7	CDK2 inhibitory activity relative to roscovitine (CDK2): 2 fold
Nc1nn(-c2ccccn2)c(N)c1N=Nc1cccc([N+](=O)[O-])c1 [Compound 9, 4-((3-Nitrophenyl)diazenyl)-1-(2-pyridinyl)-1H-pyrazole-3,5-diamine]	1.5 ± 0.7	–	–	–
CC(=O)c1ccc(N=Nc2c(N)nn(-c3ccccn3)c2N)cc1 [Compound 3, 1-(4-((3,5-Diamino-1-(2-pyridinyl)-1H-pyrazol-4-yl)diazenyl)phenyl)ethan-1-one]	1.2 ± 0.15	–	–	–
Nc1nn(-c2ccccn2)c(N)c1N=Nc1cc(Cl)c(Cl)cc1Cl [Compound 8, 1-(2-Pyridinyl)-4-((2,4,5-trichlorophenyl)diazenyl)-1H-pyrazole-3,5-diamine]	1.46 ± 0.5	–	–	–
Nc1nn(-c2ccccn2)c(N)c1N=Nc1ccc(N=Nc2ccccc2)cc1 [Compound 7, 4-((4-(Phenyldiazenyl)phenyl)diazenyl)-1-(2-pyridinyl)-1H-pyrazole-3,5-diamine]	0.77 ± 0.05	67.1 ± 3.5	35.1 ± 2.2	–
COc1ccc(N=Nc2c(N)nn(-c3ccccn3)c2N)cc1 [Compound 10, 4-((4-Methoxyphenyl)diazenyl)-1-(2-pyridinyl)-1H-pyrazole-3,5-diamine]	0.85 ± 0.05	41.6 ± 2.4	15.4 ± 1.2	–
